We go through 20 compounds from PubChem BioAssay AID504405 (Broad Institute, 2011).

Records with an inconclusive call do not appear. Active and inactive are the calls of the source.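 The calls were made as follows: active = fitted curve crosses 10% of positive-control caspase signal within tested doses in every repeat test; inconclusive = repeat tests disagree, or any test inconclusive; inactive = the rest.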

Tested on in one assay: not listed separately
Put plainly: non-primed MEF caspase induction – cell-based, wild-type MEF, CaspaseGlo luminescence, dry powder, set 3, counter-screen for A1 inhibitor project, dose response (AID 504405). As to conditions: wild-type MEF caspase activation, CaspaseGlo luminescence, 3 h; at 35 µM (top of the series). The procedure, abridged: (§1)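 test system = wild-type mouse embryonic fibroblasts, unprimed, not A1-dependent | quantity = 2500 cells/well | buffer or medium = RPMI-1640 growth medium with 10% FBS | dosing = compound added by pin transfer | timing = 3 h compound at 37 °C, 1 h CaspaseGlo at RT | signal = luminescence with CaspaseGlo caspase reagent | evaluation = caspase activation as toxicity flag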
Take `COCCn1c(=O)c(Sc2ccc(C)cc2)c(Sc2ccc(C)cc2)c2ccccc21`: the caspase activation is 0.603% (inactive). The same measure, in the same setting: under `Cn1c(=O)c([N+](=O)[O-])c(S(C)(=O)=O)c2ccccc21` stands -0.856% (inactive). Same read-out and setting: under `CCn1c(=O)c([N+](=O)[O-])c(Sc2ccc(C)cc2)c2ccccc21` stands 0.226% (inactive); under `Cc1ccc(Sc2c(Sc3ccc(C)cc3)c3ccccc3n(C)c2=O)cc1`, 0.922% (inactive); under `COc1ccc(N2CCN(c3nc(NCCc4ccc(OC)c(OC)c4)nc(N4CCOCC4)n3)CC2)cc1`, 0.165% (inactive). Still for that read-out and setting: then `CCn1c(=O)c(Sc2ccc(C)cc2)c(Sc2ccc(C)cc2)c2ccccc21`, with 0.52% (inactive). As for `Cn1c(=O)c(Sc2ccccn2)c(Sc2ccccn2)c2ccccc21`, the caspase activation was 0.793% (inactive). On the same count and under the same terms, then `O=c1[nH]c2ccccc2c(O)c1[N+](=O)[O-]`, with 0.522% (inactive); and `COc1ccc(CCNc2nc(N3CCCC3)nc(N3CCCC3)n2)cc1OC`, with -0.327% (inactive); and `COCCn1c(=O)c([N+](=O)[O-])c(Cl)c2ccccc21`, with -0.545% (inactive). As for `COc1ccc(CCNc2nc(N3CCOCC3)nc(N3CCOCC3)n2)cc1OC`, the caspase activation was 0.145% (inactive). Still for that read-out and setting: under `C/C(=N\Nc1nc(N2CCCCC2)nc(N2CCCCC2)n1)c1ccc(F)cc1` stands 0.38% (inactive); under `O=C(COc1ccc(Cl)cc1Cl)NNc1nc(N2CCOCC2)nc(N2CCOCC2)n1`, -0.598% (inactive).

On to `COc1nc2ccccc2c(Cl)c1[N+](=O)[O-]`, for which the caspase activation is 6.45% (inactive). For the compound `Cc1ccc(S(=O)(=O)c2c([N+](=O)[O-])c(=O)n(C)c3ccccc23)cc1`, the caspase activation is -0.89% (inactive). On the same count and under the same terms, then `Cc1ccc(Sc2c([N+](=O)[O-])c(=O)n(C)c3ccccc23)cc1`, with 5.89% (inactive). Same read-out and setting: under `COc1nc2ccccc2c(Sc2ccc(C)cc2)c1[N+](=O)[O-]` stands 0.723% (inactive). `Cc1ccc(Sc2c(Sc3ccc(C)cc3)c3ccccc3n(Cc3ccccc3)c2=O)cc1`: the caspase activation was 0.126% (inactive). Still for that read-out and setting: then `COc1c([N+](=O)[O-])c(=O)n(C)c2ccccc12`, with 0.426% (inactive).

The next assay deals with wild-type MEF caspase activation, CaspaseGlo luminescence, 3 h. The description is as above.
Conditions: not given
The procedure, abridged: as §1
For the compound `O=c1c([N+](=O)[O-])c(Cl)c2ccccc2n1Cc1ccccc1`, the AC10 is 11.8 µM.
